What is called IC50 is the concentration at which inhibition is half-maximal. By inhibition in vivo is commonly meant the change of the read-out against control, counted positive when it falls.

Where only a bound is given, the exact number is not on record here.

The record followed here is ChEMBL document CHEMBL3351711, “Design, synthesis and biological evaluation of novel 6H-benzo[c]chromen-6-one, and 7,8,9,10-tetrahydro-benzo[c]chromen-6-one derivatives as potential cholinesterase inhibitors” (Bioorg Med Chem, 2014).

The species named for assay [1] is Homo sapiens. The experiment in a line: Selectivity index, ratio of IC50 for human recombinant BuChE to IC50 for human recombinant AChE.
A further assay addresses Acetylcholinesterase (Homo sapiens, UniProt P22303). The experiment in a line: Inhibition of human recombinant AChE using acetylthiocholine iodide substrate incubated for 15 mins by spectrophotometry based Ellman's method.
In a further assay the target is Cholinesterase (Homo sapiens, UniProt P06276). The experiment in a line: Inhibition of human recombinant BuChE using butyrylthiocholine iodide substrate incubated for 15 mins by spectrophotometry based Ellman's method. (Ellman's reagent forms a yellow product with free thiols.)
Chain of Cholinesterase (P06276 whole entry): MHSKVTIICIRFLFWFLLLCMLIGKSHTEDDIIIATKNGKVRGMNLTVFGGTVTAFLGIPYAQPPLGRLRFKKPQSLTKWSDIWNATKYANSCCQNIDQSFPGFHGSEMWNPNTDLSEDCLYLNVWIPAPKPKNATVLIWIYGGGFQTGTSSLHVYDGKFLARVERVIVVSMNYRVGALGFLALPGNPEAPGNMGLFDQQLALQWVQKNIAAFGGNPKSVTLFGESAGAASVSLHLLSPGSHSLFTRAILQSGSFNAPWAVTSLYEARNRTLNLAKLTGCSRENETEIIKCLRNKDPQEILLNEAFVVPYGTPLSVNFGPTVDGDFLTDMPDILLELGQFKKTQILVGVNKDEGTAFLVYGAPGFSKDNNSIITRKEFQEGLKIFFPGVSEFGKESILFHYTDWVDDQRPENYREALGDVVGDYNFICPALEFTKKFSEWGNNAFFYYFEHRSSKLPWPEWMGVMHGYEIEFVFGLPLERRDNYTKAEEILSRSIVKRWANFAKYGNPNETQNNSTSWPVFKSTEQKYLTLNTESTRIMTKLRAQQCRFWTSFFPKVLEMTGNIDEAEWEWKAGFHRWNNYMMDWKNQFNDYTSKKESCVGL
A further assay has as its system Rattus norvegicus. The experiment in a line: Antagonism of scopolamine-induced passive avoidance in Wistar rat assessed as latency of visiting dark box measured for 5 mins at 1 mg/kg, po dosed 30 mins after scopolamine challenge and measured 1 hr post dose. Format: functional. An outline of the steps: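 Rats, 10 per compound. Scopolamine 1 mg/kg ip given 30 min before the test compound (1 mg/kg oral). One hour after dosing, rats placed in the illuminated compartment with the door closed for 30 s habituation. Door then opens automatically and latency to enter the dark box is timed over 5 min. Antagonism (%) is scaled against the latency difference between no-scopolamine and scopolamine-only groups, taken as 100%.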

For assay [2], the species on record is Homo sapiens. In words: Selectivity index, ratio of IC50 for human recombinant AChE to IC50 for human recombinant BuChE. An outline of the steps:
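Modified Ellman assay in Tris-HCl pH 8.0 with DTNB (0.34 mM final). Human recombinant AChE (0.4 U/mL solution) with acetylthiocholine iodide; human recombinant BuChE (1.6 U/mL solution) with butyrylthiocholine iodide (1.5 mM final). 15 min at 27 °C, read at 412 nm against enzyme-free blank and inhibitor-free control, in triplicate. IC50s fitted by sigmoidal Hill slope; ratio of the two IC50s.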

Chain of Acetylcholinesterase (P22303 whole entry): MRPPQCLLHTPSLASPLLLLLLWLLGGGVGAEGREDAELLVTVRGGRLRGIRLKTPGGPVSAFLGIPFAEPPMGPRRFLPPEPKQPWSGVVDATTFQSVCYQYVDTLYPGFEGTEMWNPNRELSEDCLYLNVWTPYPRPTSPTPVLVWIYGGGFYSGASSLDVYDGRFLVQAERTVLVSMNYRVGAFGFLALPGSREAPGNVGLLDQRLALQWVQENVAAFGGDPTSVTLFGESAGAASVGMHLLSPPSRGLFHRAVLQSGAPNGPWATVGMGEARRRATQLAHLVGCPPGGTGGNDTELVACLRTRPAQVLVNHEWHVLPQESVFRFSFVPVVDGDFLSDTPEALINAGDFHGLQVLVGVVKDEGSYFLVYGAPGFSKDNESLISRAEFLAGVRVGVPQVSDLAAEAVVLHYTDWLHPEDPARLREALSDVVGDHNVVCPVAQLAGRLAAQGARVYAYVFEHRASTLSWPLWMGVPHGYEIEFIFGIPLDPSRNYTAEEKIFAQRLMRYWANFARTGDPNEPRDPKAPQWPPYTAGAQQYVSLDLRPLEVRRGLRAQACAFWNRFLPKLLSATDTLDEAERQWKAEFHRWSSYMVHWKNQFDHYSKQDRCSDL

As for `COc1cc(C(C)N(C)C)c2c(c1)oc(=O)c1ccccc12` (racemic), in the assay listed under Homo sapiens [1], the Ratio IC50 was determined as 1.6.
With `COc1cccc(CC2CCN(CCCOc3ccc4c5c(c(=O)oc4c3)CCCC5)CC2)c1`, the IC50 on Acetylcholinesterase is 4.9 µM; at Cholinesterase, greater than 40 µM. Moreover, the Ratio IC50 in the assay listed under Homo sapiens [1] was greater than 8.
The like results for `O=c1oc2cc(OCCN3CCN(Cc4ccccc4)CC3)ccc2c2ccccc12` were, in that order, 0.9 µM, 12.1 µM and 13.4.
The like results for `COc1cccc(CN(C)CCOc2ccc3c(c2)oc(=O)c2ccccc23)c1` were, in that order, 18.4 µM, 33.2 µM and 1.8.
The corresponding values for `O=c1oc2cc(OCCN3CCC(Cc4ccccc4)CC3)ccc2c2ccccc12` are 20 µM, greater than 40 µM and greater than 2.
As for `COc1cccc(CN(C)CCCOc2ccc3c(c2)oc(=O)c2ccccc23)c1`, the results for the IC50 at Acetylcholinesterase and on Cholinesterase were 20.9 µM and 29.2 µM, respectively. Further, the Ratio IC50 in the assay listed under Homo sapiens [1] was 1.4.
For `COc1cccc(CC2CCN(CCCCOc3ccc4c(c3)oc(=O)c3ccccc34)CC2)c1`, the half-maximal inhibitory concentration (IC50) at Acetylcholinesterase was 27.4 µM; at Cholinesterase, greater than 40 µM. For the same molecule, the Ratio IC50 in the assay listed under Homo sapiens [1] was greater than 1.
The corresponding values for `O=c1oc2cc(OCCCN3CCC(Cc4ccccc4)CC3)ccc2c2ccccc12` are 4.1 µM, 21.3 µM and 5.2.
The corresponding values for `O=c1oc2cc(OCCCN3CCC(Cc4ccccc4)CC3)ccc2c2c1CCCC2` are 4.3 µM, greater than 40 µM and greater than 9.
The corresponding values for `O=c1oc2cc(OCCCCN3CCC(Cc4ccccc4)CC3)ccc2c2ccccc12` are 14.2 µM, greater than 40 µM and greater than 2.
Consider `CC(c1ccc2c(c1)oc(=O)c1ccccc12)N(C)C` (racemic), for which the Ratio IC50 in the assay filed under Homo sapiens [1] amounted to 1.6. Also, the inhibition in vivo at 1 mg/kg in the assay with Rattus norvegicus amounted to 70%.
On to `CN(CCOc1ccc2c(c1)oc(=O)c1ccccc12)Cc1ccccc1`, for which the results for the IC50 at Acetylcholinesterase and at Cholinesterase were 6.7 µM and 14.1 µM, respectively. Besides, the Ratio IC50 in the assay filed under Homo sapiens [1] amounted to 2.1.
`COc1cccc(CN(C)CCCOc2ccc3c4c(c(=O)oc3c2)CCCC4)c1`: the IC50 was 2.7 µM on Acetylcholinesterase and greater than 40 µM on Cholinesterase. Besides, the Ratio IC50 in the assay listed under Homo sapiens [1] was greater than 14.
The like results for `COc1cccc(CN(C)CCCCOc2ccc3c4c(c(=O)oc3c2)CCCC4)c1` were, in that order, 1.7 µM, greater than 40 µM and greater than 23.
With `CC(c1cc(O)cc2oc(=O)c3ccccc3c12)N(C)C` (racemic), at Cholinesterase, the IC50 was greater than 40 µM. The Ratio IC50 in the assay listed under Homo sapiens [1] is greater than 1.
As for `O=c1oc2cc(OCCCCN3CCN(Cc4ccccc4)CC3)ccc2c2ccccc12`, the IC50 at Acetylcholinesterase was 8.2 µM; at Cholinesterase, greater than 40 µM. For the same molecule, the Ratio IC50 in the assay listed under Homo sapiens [1] is greater than 4.
For the molecule `CCN(C)C(=O)Oc1cccc([C@H](C)N(C)C)c1` (racemic) [RIVASTIGMINE], the inhibition in vivo at 1 mg/kg in the assay with Rattus norvegicus stood at 85%.
With `COc1cccc(CC2CCN(CCCOc3ccc4c(c3)oc(=O)c3ccccc34)CC2)c1`, the values for the IC50 on Acetylcholinesterase and at Cholinesterase were 18.5 µM and greater than 40 µM, respectively. The Ratio IC50 in the assay filed under Homo sapiens [1] was greater than 2.
On to `CN(CCCOc1ccc2c3c(c(=O)oc2c1)CCCC3)Cc1ccccc1`, for which the half-inhibitory concentration (IC50) was found to be 2.1 µM on Acetylcholinesterase and 15.9 µM at Cholinesterase. Besides, the Ratio IC50 in the assay listed under Homo sapiens [1] was determined as 7.6.
In the case of `O=c1oc2cc(OCCCN3CCN(Cc4ccccc4)CC3)ccc2c2ccccc12`, the values for the IC50 at Acetylcholinesterase and at Cholinesterase were 0.8 µM and 3.7 µM, respectively. Also, in the assay filed under Homo sapiens [1], the Ratio IC50 came out at 4.6. Besides, the inhibition in vivo at 1 mg/kg with Rattus norvegicus stood at 85%.
In the case of `C[C@@H](c1ccc2c(c1)oc(=O)c1ccccc12)N(C)C`, in the assay filed under Homo sapiens [1], the Ratio IC50 turned out to be 2.1. The inhibition in vivo at 1 mg/kg with Rattus norvegicus was 71%.
With `CN(CCCOc1ccc2c(c1)oc(=O)c1ccccc12)Cc1ccccc1`, the figures for the IC50 at Acetylcholinesterase and at Cholinesterase were 8.5 µM and 14.9 µM, respectively. The Ratio IC50 in the assay filed under Homo sapiens [1] is 1.7.
For the molecule `COc1cc(C(C)N(C)C)cc2oc(=O)c3ccccc3c12` (racemic), in the assay filed under Homo sapiens [1], the Ratio IC50 was determined as 7.5. Moreover, the inhibition in vivo at 1 mg/kg with Rattus norvegicus turned out to be 71%.
For `O=c1oc2cc(OCCCN3CCN(Cc4ccccc4)CC3)ccc2c2c1CCCC2`, the IC50 at Acetylcholinesterase is 0.9 µM; at Cholinesterase, 3.1 µM. For the same molecule, the Ratio IC50 in the assay filed under Homo sapiens [1] turned out to be 3.4. The inhibition in vivo at 1 mg/kg in the assay on Rattus norvegicus amounted to 58%.
With `COc1cccc(CC2CCN(CCOc3ccc4c(c3)oc(=O)c3ccccc34)CC2)c1`, the values for the IC50 at Acetylcholinesterase and at Cholinesterase were 29.3 µM and greater than 40 µM, respectively. Moreover, in the assay listed under Homo sapiens [1], the Ratio IC50 is greater than 1.
The corresponding values for `O=c1oc2cc(OCCN3CCN(Cc4ccccc4)CC3)ccc2c2c1CCCC2` are 1.3 µM, 32 µM and 24.6.
As for `CN(CCCCOc1ccc2c(c1)oc(=O)c1ccccc12)Cc1ccccc1`, the IC50 at Acetylcholinesterase is 1.1 µM; at Cholinesterase it was 6.5 µM. The Ratio IC50 in the assay filed under Homo sapiens [1] was determined as 5.9. Also, the inhibition in vivo at 1 mg/kg in the assay with Rattus norvegicus was 62%.
The like results for `CN(CCCCOc1ccc2c3c(c(=O)oc2c1)CCCC3)Cc1ccccc1` were, in that order, 1 µM, 18.9 µM, 18.9 and 65%.
With `COc1cccc(CN2CCN(CCCCOc3ccc4c(c3)oc(=O)c3ccccc34)CC2)c1`, the IC50 at Acetylcholinesterase was 21.3 µM; on Cholinesterase, greater than 40 µM. In addition, the Ratio IC50 in the assay listed under Homo sapiens [1] was greater than 1.
As to `COc1cccc(CN2CCN(CCOc3ccc4c5c(c(=O)oc4c3)CCCC5)CC2)c1`, the IC50 at Acetylcholinesterase is 7.3 µM; on Cholinesterase, greater than 40 µM. The Ratio IC50 in the assay listed under Homo sapiens [1] is greater than 5.
The corresponding values for `COc1cccc(CN(C)CCOc2ccc3c4c(c(=O)oc3c2)CCCC4)c1` are 6 µM, greater than 40 µM and greater than 6.
The like results for `COc1cccc(CN2CCN(CCCOc3ccc4c(c3)oc(=O)c3ccccc34)CC2)c1` were, in that order, 18 µM, greater than 40 µM and greater than 2.
With `CC(c1cc(O)c2c(c1)oc(=O)c1ccccc12)N(C)C` (racemic), in the assay filed under Homo sapiens [2], the Ratio IC50 turned out to be 4.5. The inhibition in vivo at 1 mg/kg in the assay with Rattus norvegicus was 49%.
Take `COc1cccc(CN2CCN(CCOc3ccc4c(c3)oc(=O)c3ccccc34)CC2)c1`: the IC50 at Acetylcholinesterase was 11.4 µM; at Cholinesterase, greater than 40 µM. Further, the Ratio IC50 in the assay filed under Homo sapiens [1] is greater than 3.
For `COc1cc2c(cc1OC)C(=O)C(CC1CCN(Cc3ccccc3)CC1)C2` (configuration not stated) [DONEPEZIL], in the assay with Rattus norvegicus, the inhibition in vivo at 1 mg/kg is 58%.
In the case of `O=c1oc2cc(OCCN3CCC(Cc4ccccc4)CC3)ccc2c2c1CCCC2`, the IC50 at Acetylcholinesterase is 8.1 µM; at Cholinesterase, greater than 40 µM. Moreover, the Ratio IC50 in the assay filed under Homo sapiens [1] is greater than 5.
Consider `CN(CCOc1ccc2c3c(c(=O)oc2c1)CCCC3)Cc1ccccc1`, for which the values for the IC50 at Acetylcholinesterase and at Cholinesterase were 2.8 µM and greater than 40 µM, respectively. Also, the Ratio IC50 in the assay filed under Homo sapiens [1] was greater than 14.
On to `O=c1oc2cc(OCCCCN3CCC(Cc4ccccc4)CC3)ccc2c2c1CCCC2`, for which the IC50 on Acetylcholinesterase turned out to be 9.2 µM; at Cholinesterase, 20.1 µM. In addition, the Ratio IC50 in the assay filed under Homo sapiens [1] was 2.2.
The like results for `COc1cccc(CC2CCN(CCOc3ccc4c5c(c(=O)oc4c3)CCCC5)CC2)c1` were, in that order, 37.2 µM, greater than 40 µM and greater than 1.
The like results for `COc1cccc(CC2CCN(CCCCOc3ccc4c5c(c(=O)oc4c3)CCCC5)CC2)c1` were, in that order, 13.7 µM, 27.8 µM and 2.
The corresponding values for `COc1cccc(CN2CCN(CCCOc3ccc4c5c(c(=O)oc4c3)CCCC5)CC2)c1` are 6.2 µM, 18.4 µM and 2.9.
Turning to `COc1cccc(CN(C)CCCCOc2ccc3c(c2)oc(=O)c2ccccc23)c1`, the IC50 came out at 8.3 µM on Acetylcholinesterase and 17.6 µM on Cholinesterase. Further, the Ratio IC50 in the assay listed under Homo sapiens [1] turned out to be 2.1.
Consider `O=c1oc2cc(OCCCCN3CCN(Cc4ccccc4)CC3)ccc2c2c1CCCC2`, for which the IC50 is 6.4 µM at Acetylcholinesterase and 14.6 µM on Cholinesterase. The Ratio IC50 in the assay listed under Homo sapiens [1] was found to be 2.3.
As for `CCN(C)C(=O)Oc1cc(C(C)N(C)C)c2c(c1)oc(=O)c1ccccc12` (racemic), on Acetylcholinesterase, the IC50 is greater than 40 µM. Further, the Ratio IC50 in the assay listed under Homo sapiens [2] was greater than 4.
Consider `COc1cccc(CN2CCN(CCCCOc3ccc4c5c(c(=O)oc4c3)CCCC5)CC2)c1`, for which the IC50 on Acetylcholinesterase is 8.7 µM; at Cholinesterase, 23.4 µM. In addition, the Ratio IC50 in the assay filed under Homo sapiens [1] was 2.7.
